# KCC2 mod: modulates chloride dependent transport by human KCC2; actives 2.2% (n = 190,000); Q9H2X9; KCC2 cells, thallium flux FluoZin-2 fluorescence; B-score of Tl+ flux slope (higher = more flux/activation; lower = inhibition) at 10 µM; AID 1456;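 active = thallium flux slope and its plate-corrected score both differing from the plate sample mean at a set confidence after two filtering rounds, in either direction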;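 note: slope of fluorescence scaled to starting intensity during 10 to 20 s after thallium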
# KCNQ1 pot: human KCNQ1 channel potentiation or activation; P51787; CHO-K1 KCNQ1, thallium flux FluxOR fluorescence; stronger effect = higher value; B-score at 10 µM; actives 0.35% (n = 310,000); AID 2648;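 active = fluorescence ratio B-score, a plate-corrected score, at least three library SD, with initial intensity B-score within 5 SD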
#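 Assay system: stable KCNQ1 CHO-K1 line; medium: assay buffer, equal DMSO in all wells; timing: 90 min dye loading and 20 min compound exposure, both at room temperature; technique: kinetic FluxOR thallium fluorescence, 10-s 1-Hz baseline, 110-s post-stimulus read; read-out basis: B score of baseline-normalized fluorescence ratio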
# KCNK9 block: inhibitors of human KCNK9 two-pore domain potassium channel; actives 1.2% (n = 310,000); AID 488922; B-score at 10 µM; HEK293 KCNK9, FluxOR thallium flux fluorescence; stronger effect = lower value;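 active = ratio B-score over 3 SD below the library mean, with starting fluorescence within 5 SD of its mean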;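 note: negative B-score means less thallium flux so channel inhibition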
# KCNK3 inh: human KCNK3 channel inhibition, primary screen; O14649; CHO-KCNK3 thallium flux, FluxOR fluorescence; stronger effect = lower value; AID 602410; actives 0.84% (n = 340,000); B-score at 10 µM;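 active = B-score under library mean minus 4 SD, starting fluorescence ratio at most library mean plus 5 SD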;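 note: more negative B-score means stronger inhibition of thallium flux through KCNK3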
# KCNQ1 block: human KCNQ1 channel inhibition; B-score at 10 µM; CHO-K1 KCNQ1, FluxOR thallium flux fluorescence; stronger effect = higher value; AID 2642; actives 1.3% (n = 310,000);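 active = compounds whose thallium flux B-score, printed positive for inhibition, exceeds three library SD while starting fluorescence stays within three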;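 note: channel opened by potassium depolarization with thallium stimulus after 20 min compound exposure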
# hERG protect: hERG (human) protection from proarrhythmic block; Q12809; CHO-hERG, FluxOR thallium flux, dofetilide IC70 present; activation (rescue from dofetilide block), less the hit threshold, % at 10 µM; actives 0.51% (n = 310,000); AID 1511;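 active = activation above the mean of controls blocked by dofetilide plus 5 SD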;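 note: thallium influx through hERG after potassium depolarization seen as dye fluorescence rise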
# * marks the source's active call; other numbers are inactive results; i = inactive; · = not tested or not shown. An excerpt weighted towards active compounds, which were near 4.1% of everything screened.
SMILES,KCC2 mod,KCNQ1 pot,KCNK9 block,KCNK3 inh,KCNQ1 block,hERG protect
Cc1ccc(S(=O)(=O)/N=C2\C=C(NS(=O)(=O)c3ccccc3)C(=O)c3ccccc32)c(C)c1,·,·,·,i,·,·
O=C(NNc1nc2c(F)cc(F)cc2s1)c1ccccc1,1.08,61*,i,i,i,-7.3
Cn1cccc1/C=N/n1c(-c2ccc(C(C)(C)C)cc2)n[nH]c1=S,12.7*,i,-7.67*,i,i,-3.9
COc1cc(C(C[N+](=O)[O-])c2c(N)n(C)c(=O)n(C)c2=O)ccc1O (stereo not given),-0.796,i,i,i,6*,-2.7
Cc1ccccc1C(=O)NNC(=S)NC(=O)COc1ccccc1,19.5*,i,i,i,i,-9.8
CCOCC(=O)Nc1ccccc1C(=O)OCC,-1.46,i,i,i,i,0.6
CC(C)(CO)NC(=O)C(c1ccccc1)c1ccccc1,1.92,i,i,i,i,-4.3
CCCCN(C(=O)c1ccc(C#N)cc1)c1c(N)n(CCC)c(=O)[nH]c1=O,·,i,i,i,i,-9.0
CC(C)CCN(N=O)[C@@H](Cc1ccccc1)CN(N=O)[C@@H](Cc1ccccc1)CN(C)N=O,-4.12*,i,i,i,i,-16.1
CCOC(=O)CS(=O)(=O)c1nc(-c2ccc(F)cc2)cc(C(F)(F)F)n1,-2.58,9*,i,i,i,-26.0
c1ccc(-c2c(-c3ccccc3)n(Cc3ccco3)c3ncnc(NCCCn4ccnc4)c23)cc1,·,i,i,i,12*,-26.2
CCN(CC)c1ccc(C(=O)OCC(=O)Nc2ncccn2)cc1,·,·,·,i,·,·
Cc1ccc(-n2c(C)cc(C3N=C(N)Nc4nc5ccccc5n43)c2C)c(C)c1 (stereo not given),-0.387,i,-7.53*,i,i,-3.1
CCOc1ccc(Br)cc1CC(=O)O,-0.0162,i,i,i,i,-7.5
O=C(NCCOc1ccccc1)C1CCC(=O)N(CCN2CCOCC2)C1 (stereo not given),·,i,i,i,i,-6.0
COc1cc(NC(=O)c2ccccc2F)c(OC)cc1NC(=O)CN1CCOCC1,·,i,i,i,i,4.7*
CN1C(=O)/C(=C/c2cc(N=Nc3ccccc3)ccc2O)SC1=S,·,i,i,i,7*,-8.3
COc1ccc(-n2cc(-c3ccc(C)cc3)[n+]3c2SCC3)cc1,0.296,i,i,i,7*,-19.5
C=CCN1C(=O)CSc2ccc(C(=O)NCc3cccs3)cc21,-1.11,i,i,i,i,46.5*
CS(=O)(=O)c1ccc(SCC(=O)NC2CCS(=O)(=O)C2)c([N+](=O)[O-])c1 (stereo not given),0.273,i,i,i,i,-3.5
Cn1nc([N+](=O)[O-])c(C(C#N)c2nc3ccccc3n2C)c(Cl)c1=O (stereo not given),-1.28,i,i,i,6*,-11.2
CCOc1ccc2[nH]c3c(NCCOC)ncnc3c2c1,·,i,i,i,i,-6.3
O=C(O)C(Cc1ccccc1)N1C(=O)/C(=C/c2cccc3ccccc23)SC1=S (stereo not given),-7.24*,·,·,·,·,·
O=C(Nc1nnc(-c2ccc(Cl)cc2)o1)c1ccc(N2C(=O)CCC2=O)cc1,11.6*,i,i,i,i,-3.9
CC(=O)C1C=CC(C)(C(=O)O)C2C=C(C)C(=O)C(C)(O)C12 (stereo not given),·,·,·,i,·,·
SMILES,KCC2 mod,KCNQ1 pot,KCNK9 block,KCNK3 inh,KCNQ1 block,hERG protect
COc1ccc(NC(=O)C(=O)N2N=C(C(C)C)CC2(O)C(F)(F)F)cc1 (stereo not given),·,i,i,i,6*,1.7
O=C(O)c1cccc(NS(=O)(=O)c2ccc(C3CCCCC3)cc2)c1,-0.572,i,i,i,i,-9.9
COc1ccc(C2C(Oc3ccccc3)C(=O)N2c2ccc(C)c(C)c2)cc1OC (stereo not given),·,i,-6.88*,i,i,-3.5
Cc1ccc(NC(=O)CCN2C(=O)NC3(CCCC3)C2=O)c(C)c1,·,·,·,i,·,·
CCCCn1c(N)c(N(C(=O)CSc2nncn2-c2ccccc2C)C2CCCC2)c(=O)[nH]c1=O,·,·,·,i,·,·
Cc1cc(/C=C(/C#N)c2nc3ccccc3[nH]2)c(C)n1-c1cccc([N+](=O)[O-])c1,·,i,i,i,8*,-6.3
COc1ccc(NC(=O)c2sc(SC)nc2N)cc1,-0.118,i,i,i,i,5.1*
O=C(CSCc1cccc(Cl)c1)NCc1ccc2c(c1)OCO2,-0.49,i,i,i,i,-11.3
Cc1cccc2c1-c1sc(C(=O)Nc3cccnc3)cc1CO2,·,i,-7.21*,i,i,-11.2
CN(c1ccccc1)S(=O)(=O)c1cccc(NC(=O)COc2cccc([N+](=O)[O-])c2)c1,·,·,·,-9.88*,·,·
COc1ccc(OC)c(NC(=O)c2cccnc2Sc2cc(C)ccc2C)c1,-0.24,i,-7.59*,i,i,-5.9
Cc1cccc(Oc2ccc(NC(=O)c3ccccc3C(=O)O)cc2)c1C,-0.685,i,i,i,i,5.6*
C=CCn1c(=S)[nH]c2sc3c(c2c1=O)CCCC3,·,65*,i,i,i,12.1*
CC1(C)CC(=O)c2c(O)cc(OCc3ccc([N+](=O)[O-])cc3)cc2O1,·,i,i,i,i,-7.6
CC(=O)c1cccc(-n2nnnc2SCC(=O)Nc2cc(C)on2)c1,·,i,i,i,i,-5.0
S=c1[nH]nc(CSc2nc3ccccc3s2)n1C1CCCCC1,30.3*,22*,-7.5*,i,i,4.0
COc1ccc(C(=O)CCc2nc3ccccc3s2)cc1,-0.394,i,i,i,i,-4.5
COc1ccc(-c2cc(=Nc3ccc(C)cc3)c3ccccc3o2)cc1,·,i,i,i,i,-9.0
CSc1ccc(C(=O)C2CCCN(S(=O)(=O)N(C)C)C2)cc1 (stereo not given),-0.391,i,i,i,i,-2.5
COC(=O)N/N=C/c1cc(C)n(-c2cccc3ccccc23)c1C,-1.11,i,-7.04*,i,i,-5.2
CCOC(=O)/C(=C\c1ccccc1)C(=O)c1cc(C(C)=O)c(Nc2ccccc2)s1,-0.00202,i,i,i,i,-13.9
C=CCN(C(C(=O)OC)C(C)C)S(=O)(=O)CCNCc1ccccc1 (stereo not given),·,·,·,i,·,·
COC(CN1CCc2c(C)nc3c(C#N)cnn3c21)OC,-0.313,i,i,i,i,6.3*
COc1ccc(N=c2oc3cc(O)ccc3cc2C(=O)Nc2ccccn2)cc1OC,-0.839,i,-6.84*,i,9*,-17.8

# Source: PubChem BioAssay (several laboratories)
